Assay results from the array DNA melting data of Ke et al. (doi:10.1101/2024.01.08.574731).

What was measured:
[1] = folding enthalpy; higher = less favourable; fluorescence melt of hairpins on a sequencing array, two-state fit; details: sodium 0.088 M
In short: (§1)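 Hairpins were imaged by Cy3 fluorescence on a sequenced MiSeq flow cell with annealed Cy3 and quencher oligos, in 50 mM Na-HEPES pH 8.0, 25 mM NaCl, in 2.5 °C steps up to 60 °C. Bootstrapped two-state fits of normalised signals gave melting temperature and folding enthalpy. Four replicates were combined by inverse variance, and fitted temperatures were raised by 9.35 °C to match UV melts.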

[2] = melting temperature; fluorescence melt of hairpins on a sequencing array, two-state fit, raised by 9.35 °C to match UV melts; details: sodium 0.088 M
In short: as §1

Sequence	folding enthalpy [1]	Tm [2]
GCGCCCGAAAGGGGCCGC ((((((....)))..)))	-16.4 kcal/mol	61.4 °C
GGGCTTCGAAAGAATCCC (((.(((....))).)))	-33 kcal/mol	46.4 °C
GATCCAGATGTGGATC ((((((....))))))	-35.4 kcal/mol	51.1 °C
GATCACCTGGGTGATC ((((((....))))))	-47.5 kcal/mol	62.6 °C
GGCGATGGAAACATTGCC (((.(((....))).)))	-47.2 kcal/mol	55.2 °C
GGGAGCGAAAGCTTCCC ((((((....))).)))	-20.5 kcal/mol	61.7 °C
GATCGACCTGTCGATC ((((((....))))))	-40.3 kcal/mol	65 °C
GGGAGACGAAAGTCACCC (((.(((....))).)))	-31.5 kcal/mol	58.2 °C
GCTCGGCGAAAGCGTAGC (((..((....))..)))	-12.9 kcal/mol	39.3 °C
GGCATAGGAAACTATGCC (((((((....)))))))	-39.5 kcal/mol	64.9 °C
GATAGCGGAAACGTTATC ((((.((....)).))))	-34.8 kcal/mol	42.3 °C
GGGAACGAAAGTTACCCC ((((((....)))..)))	-20.2 kcal/mol	53.4 °C
GCCGCGCGAAAGCGGAGC ((..(((....)))..))	-12.8 kcal/mol	52.5 °C
GCGCGGCGAAAGCTGGGC ((.(.((....)).).))	-32.4 kcal/mol	67.2 °C
GGATCTCGAAAGAGCTCC (((.(((....))).)))	-31.7 kcal/mol	44.5 °C
GGCTGCGAAAGCAATGCC ((((((....)))..)))	-22 kcal/mol	55 °C
GCGAGCGAAAGCTAACGC ((((((....)))..)))	-22.7 kcal/mol	52.6 °C
GATCTCGTAGAGATC ((((((...))))))	-37.2 kcal/mol	67.9 °C
GATCAACGAAAGTTAATC (((.(((....))).)))	-11.7 kcal/mol	27.8 °C
GATAACGAAAGTTGTATC ((((((....)))..)))	-18.9 kcal/mol	26.9 °C
GATCGCAGAGGCGATC ((((((....))))))	-35.8 kcal/mol	66.8 °C
GATCGGGGGACCGATC ((((((....))))))	-36.2 kcal/mol	61.9 °C
GCTTTGCGAAAGCGATGC ((.(.((....)).).))	-19.2 kcal/mol	46.5 °C
GCAAACGAAAGTTTTTGC ((((((....)))..)))	-16.1 kcal/mol	35.2 °C

Sequence	folding enthalpy [1]	Tm [2]
GCGGCTTTCCGC ((((....))))	-25 kcal/mol	56.6 °C
CGTACGGAAACGTAACG ((((((....))).)))	-28.7 kcal/mol	45.3 °C
GATCGTAATGACGATC ((((((....))))))	-34.3 kcal/mol	52.8 °C
GGCTGTGGAAACACGGTC (.(.(((....))).).)	-28.1 kcal/mol	44.4 °C
GGCCATGGAAACATAGCC (((.(((....))).)))	-31.5 kcal/mol	40.8 °C
GATCCCGCGGGGATC ((((((...))))))	-31.2 kcal/mol	61 °C
GCCATCGAAAGATTGGGC ((((((....)))..)))	-26.8 kcal/mol	44.1 °C
GAATTGAAAAATTC (((((....)))))	-13.5 kcal/mol	31.7 °C
GATCGGTCCACCGATC ((((((....))))))	-50 kcal/mol	60.9 °C
GCGGCCCTCCGC ((((....))))	-26.5 kcal/mol	59.6 °C
GTCGTCGAAAGACTCGAC ((((((....)))..)))	-14.9 kcal/mol	38.6 °C
GATAAAACGAAAGTTATC (((..(((....))))))	-9.65 kcal/mol	22.7 °C
GATCAAATCCTTGATC ((((((....))))))	-35.8 kcal/mol	42.1 °C
GATCGATACTTCGATC ((((((....))))))	-57.9 kcal/mol	53 °C
GCGAGGATTCGC ((((....))))	-22.7 kcal/mol	54.7 °C
GGTCCGCGAAAGCGCACC (((.(((....))).)))	-20.9 kcal/mol	48.3 °C
GTCTACCGAAAGGTCGAC (((.(((....))).)))	-33.9 kcal/mol	48.7 °C
GTTAGGCGAAAGCCCAAC (((.(((....))).)))	-13.8 kcal/mol	37.2 °C
GGCGTGGGAAACTACGCC (((((.(....).)))))	-48 kcal/mol	61.2 °C
GGCGTAGGAAACTATGCC (((.(((....))).)))	-41.8 kcal/mol	53.5 °C
GCCTTCGAAAGAATAGGC ((((((....)))..)))	-28.8 kcal/mol	44.8 °C
GCCGAGCGAAAGCGTGGC (((..((....))..)))	-25.4 kcal/mol	68.3 °C
GATCGTACGCACGATC ((((((....))))))	-37.4 kcal/mol	55.1 °C
GGTTCGGGAAACCGAGCC ((.((((....)))).))	-40.4 kcal/mol	58.3 °C

Sequence	folding enthalpy [1]	Tm [2]
GGGACCCGAAAGGGACCC (((.(((....))).)))	-31.1 kcal/mol	67 °C
GTGCTGGCGAAAGCCCAC (((..(((....))))))	-10.3 kcal/mol	49.3 °C
GCTACCGAAAGGTCAAGC ((((((....)))..)))	-14.9 kcal/mol	39.1 °C
GCGTGCGAAAGCATTCGC ((((((....)))..)))	-16.8 kcal/mol	52.4 °C
GTGCCCGAAAGGGACAC ((((((....))).)))	-25.5 kcal/mol	58.7 °C
CGGTCCCGGAAACGGCCG (((..(((....))))))	-21.1 kcal/mol	41.3 °C
GCTTTGCGAAAGCTTAGC (((..((....))..)))	-16.7 kcal/mol	55.2 °C
GTTGGCGAAAGCCGTAAC ((((((....)))..)))	-9.54 kcal/mol	33.4 °C
GCCTTTGGAAACAGAGGC ((((.((....)).))))	-31.1 kcal/mol	48.2 °C
GCGAGTACTCGC ((((....))))	-30.6 kcal/mol	56.6 °C
GATCCTTGACAGGATC ((((((....))))))	-28.2 kcal/mol	49.7 °C
GGCATACGAAAGTAGGCC (((.(((....))).)))	-47.1 kcal/mol	63.4 °C
GTCGCTTCGAAAGAAGAC (((..(((....))))))	-9.98 kcal/mol	33.9 °C
GCCTTATCGAAAGATGGC (((..(((....))))))	-28.7 kcal/mol	42.6 °C
GATCTGCTTTCAGATC ((((((....))))))	-40.1 kcal/mol	49.1 °C
GATCTGTCGACAGATC ((((((....))))))	-49.6 kcal/mol	55.1 °C
GCCATAGGAAACTGTGGC ((((.((....)).))))	-39.1 kcal/mol	52.2 °C
AGAAACAGAAATGGTTCT ((((.((....)).))))	-22.8 kcal/mol	33.1 °C
GCGATTGGAAACGATTGC ((.((.(....).)).))	-26.7 kcal/mol	36.4 °C
GCACCGCGAAAGCGAGGC ((..(((....)))..))	-14.6 kcal/mol	53.2 °C
GGTTCAGGAAACTGAATC (.(((((....))))).)	-30.1 kcal/mol	44.2 °C
CGGATGAAAATCCG (((((....)))))	-25.5 kcal/mol	56 °C
GCGTCTGGACGC ((((....))))	-34.1 kcal/mol	59.8 °C
GGCCACCCGAAAGGGGCC (((..(((....))))))	-23.2 kcal/mol	61.3 °C

Sequence	folding enthalpy [1]	Tm [2]
GATCGGGGAAACCTGGTC ((.(.((....)).).))	-22.6 kcal/mol	36.3 °C
GCGCTCCGAAAGGAACGC (((.(((....))).)))	-46.8 kcal/mol	65 °C
GATCGCAGGGGCGATC ((((((....))))))	-34.1 kcal/mol	67.5 °C
GCCCCCACGAAAGTGGGC (((..(((....))))))	-5.47 kcal/mol	38.6 °C
GCGACGCGAAAGCCTTGC ((.(.((....)).).))	-12 kcal/mol	35.9 °C
GCCGGGCGAAAGCCTCGC ((..(((....)))..))	-11.1 kcal/mol	48.3 °C
GGAGAAGGAAACTTCTCC (((((((....)))))))	-43.1 kcal/mol	57.7 °C
GGACCCCCGAAAGGGTCC (((..(((....))))))	-34.8 kcal/mol	62.1 °C
GCTTGGCGAAAGCGCAGC (((..((....))..)))	-12.8 kcal/mol	43.5 °C
GATCTAACATTAGATC ((((((....))))))	-22.6 kcal/mol	39.6 °C
GTTATGAAAATAAC (((((....)))))	-16.9 kcal/mol	38.6 °C
GCGGCCGAAAGGCCACGC ((((((....)))..)))	-13.6 kcal/mol	65.1 °C
GTACCGCGAAAGCGCTAC (((.(((....))).)))	-12.2 kcal/mol	35.9 °C
CGTACGGAAACGTTTACG ((((((....)))..)))	-16 kcal/mol	37.3 °C
GCGAGGCTCGC ((((...))))	-28.5 kcal/mol	52.8 °C
TACATGAAAATGTA (((((....)))))	-12.7 kcal/mol	32.1 °C
GGCAGCGAAAGCTAAGCC ((((((....)))..)))	-25.2 kcal/mol	55.6 °C
GATAACGAAAGTTCATC ((((((....))).)))	-10.4 kcal/mol	26.2 °C
GGGCGGGGAAACCCACCC (((.(((....))).)))	-40.7 kcal/mol	54.6 °C
GACGCAGGAAACTGTGTC (((.(((....))).)))	-39.8 kcal/mol	52.5 °C
GATCCAATCTGGATC ((((((...))))))	-33.1 kcal/mol	51.8 °C
